Assay results reported in ChEMBL document CHEMBL1142820, “Identification of potent and selective MMP-13 inhibitors” (Bioorg Med Chem Lett, 2005).

Assays:
Collagenase 3 = Collagenase 3 (Bos taurus, UniProt O77656); assay: Inhibitory concentration against MMP-13 of bovine articular cartilage explants
Bos taurus = species on record: Bos taurus; assay: Selectivity ratio for IC50 of MMP-2 to that of MMP-13
Outline: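 Both IC50s come from continuous fluorescence assays using quenched peptide substrates (7-methoxycoumarin or 2-aminobenzoyl fluorophore, 2,4-dinitrophenyl quencher), read by plate fluorimeter. MMP-13 was prepared in-house. MMP-2 was commercial and activated with […]. […] The ratio is MMP-2 IC50 over MMP-13 IC50.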

[1] = target: Matrix metalloproteinase-14 (Homo sapiens, UniProt P50281); assay: Inhibitory concentration against MMP-14
[2] = target: 72 kDa type IV collagenase (Homo sapiens, UniProt P08253); assay: Inhibitory concentration against MMP-2
72 kDa type IV collagenase, sequence (P08253 whole entry): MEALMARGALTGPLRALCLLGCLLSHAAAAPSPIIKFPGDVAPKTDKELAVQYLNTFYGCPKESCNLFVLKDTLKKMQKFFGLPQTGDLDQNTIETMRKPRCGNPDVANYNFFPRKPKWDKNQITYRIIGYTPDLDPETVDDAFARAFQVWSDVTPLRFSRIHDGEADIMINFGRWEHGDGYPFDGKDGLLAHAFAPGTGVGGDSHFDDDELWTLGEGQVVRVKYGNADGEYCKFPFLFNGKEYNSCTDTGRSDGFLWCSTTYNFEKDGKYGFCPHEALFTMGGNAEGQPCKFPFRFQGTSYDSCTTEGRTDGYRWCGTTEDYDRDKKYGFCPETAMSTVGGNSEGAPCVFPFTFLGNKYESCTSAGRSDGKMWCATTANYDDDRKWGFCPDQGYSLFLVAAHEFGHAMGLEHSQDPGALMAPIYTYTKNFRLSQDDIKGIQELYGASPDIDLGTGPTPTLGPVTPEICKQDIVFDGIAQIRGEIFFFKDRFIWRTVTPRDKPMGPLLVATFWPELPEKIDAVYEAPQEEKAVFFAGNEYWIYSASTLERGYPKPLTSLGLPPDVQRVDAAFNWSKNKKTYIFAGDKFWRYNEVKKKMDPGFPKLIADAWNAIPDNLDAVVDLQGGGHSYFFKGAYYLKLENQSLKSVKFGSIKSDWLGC
Outline: (§1)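 Continuous fluorescence assay of commercially sourced enzyme cleaving a synthetic peptide whose fluorophore (7-methoxycoumarin or 2-aminobenzoyl) is quenched by 2,4-dinitrophenyl. Signal is read at the fluorophore's excitation/emission wavelengths. MMP-2 was preactivated with APMA. MMP-3 used substrate Mca-PKPLAL-Dpa-AR-NH2.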

[3] = Inhibitory concentration against MMP-3; outline: as §1
[4] = Inhibitory concentration against MMP-7; outline: as §1
[5] = Inhibitory concentration against MMP-9; outline: as §1
[6] = Half-life in rat upon oral administration at 5 mg/kg; assay type: ADME, organism-based; design: dose 5 mg/kg, route oral; conditions: in vivo
Outline: (§2)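 Rats were dosed intravenously at 2 mg/kg and orally at 5 mg/kg. Clearance and iv half-life come from the intravenous arm, oral half-life from the oral arm, and bioavailability from comparison of the two routes.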

[7] = Oral bioavailability in rat; assay type: ADME, organism-based; conditions: in vivo; outline: as §2
[8] = Total clearance from rat upon iv administration at 2 mg/kg; assay type: ADME, organism-based; design: dose 2 mg/kg, route intravenous; conditions: in vivo; outline: as §2
[9] = Half-life in rat upon iv administration; assay type: ADME, organism-based; conditions: in vivo; outline: as §2
Interstitial collagenase = target: T1, Interstitial collagenase (Homo sapiens, UniProt P03956); assay: Inhibitory concentration against MMP-1
T1 sequence (P03956 whole entry): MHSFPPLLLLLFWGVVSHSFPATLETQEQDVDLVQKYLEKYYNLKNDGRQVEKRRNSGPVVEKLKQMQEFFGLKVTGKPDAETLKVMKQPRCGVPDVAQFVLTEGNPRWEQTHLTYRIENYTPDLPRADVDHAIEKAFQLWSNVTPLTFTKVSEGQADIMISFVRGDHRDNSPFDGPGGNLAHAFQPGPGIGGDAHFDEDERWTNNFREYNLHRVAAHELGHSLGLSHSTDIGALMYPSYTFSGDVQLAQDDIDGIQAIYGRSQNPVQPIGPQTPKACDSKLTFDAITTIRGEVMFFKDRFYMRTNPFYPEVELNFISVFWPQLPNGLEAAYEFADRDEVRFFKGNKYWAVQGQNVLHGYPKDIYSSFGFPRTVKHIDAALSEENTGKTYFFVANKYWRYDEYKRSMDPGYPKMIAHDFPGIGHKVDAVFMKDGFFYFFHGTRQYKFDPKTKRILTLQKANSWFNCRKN
Outline: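 Continuous fluorescence assay with in-house prepared enzyme. The synthetic peptide substrate carries a 7-methoxycoumarin or 2-aminobenzoyl fluorophore quenched by energy transfer to 2,4-dinitrophenyl. Read in plate fluorimeter at fluorophore excitation/emission wavelengths.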

| SMILES | IC50 (Collagenase 3) [nM] | Selectivity (Bos taurus) | IC50 [2] [nM] | also measured |
| --- | --- | --- | --- | --- |
| Cc1cc(C)c(N(Cc2ccccc2)S(=O)(=O)c2ccc(OCCNC(=O)c3cc4ccccc4o3)cc2)c(C(=O)NO)c1 | 10000 | – | – | – |
| COc1ccc2oc(C(=O)Nc3ccc(-c4ccc(S(=O)(=O)N[C@H](C(=O)O)C(C)C)cc4)cc3)cc2c1 | 0.66 | 2.8 | 1.9 | IC50 [1]: 1.5 nM |
| O=C(Nc1ccc(-c2ccc(S(=O)(=O)N[C@@H](CO)C(=O)O)cc2)cc1)c1cc2ccccc2o1 | 4.5 | – | 27.8 | – |
| CC(C)C[C@H](NS(=O)(=O)c1ccc(-c2ccc(NC(=O)c3cc4ccccc4o3)cc2)cc1)C(=O)O | 2.19 | – | – | – |
| CC(C)[C@H](NS(=O)(=O)c1ccc(-c2ccc(NC(=O)c3cc4cc(N)ccc4o3)cc2)cc1)C(=O)O | 1.5 | – | – | – |
| CC(C)[C@H](NS(=O)(=O)c1ccc(-c2ccc(NC(=O)c3cc4cc([N+](=O)[O-])ccc4o3)cc2)cc1)C(=O)O | 0.7 | 2.8 | 2 | – |
| COc1cccc2cc(C(=O)Nc3ccc(-c4ccc(S(=O)(=O)N[C@H](C(=O)O)C(C)C)cc4)cc3)oc12 | 20.2 | 0.6 | 12.1 | IC50 [1]: 10900 nM |
| CC(C)[C@H](NS(=O)(=O)c1ccc(-c2ccc(NC(=O)c3cc4cc(NS(C)(=O)=O)ccc4o3)cc2)cc1)C(=O)O | 0.43 | 9.1 | 3.9 | – |
| CC(Oc1cccc2oc(C(=O)Nc3ccc(-c4ccc(S(=O)(=O)N[C@H](C(=O)O)C(C)C)cc4)cc3)cc12)C(=O)O (stereo not given in full) | 14.9 | 107 | 1590 | IC50 [3]: 843 nM; IC50 [4]: 2500 nM; IC50 [1]: 20000 nM; IC50 [5]: 5600 nM |
| CC(C)[C@H](NS(=O)(=O)c1ccc(-c2ccc(NC(=O)c3csnn3)cc2)cc1)C(=O)O | – | – | 2.14 | – |
| O=C(NCCCCN1CCOCC1)c1cc2ccccc2o1 | 3200 | – | – | – |
| NC(=O)C[C@H](NS(=O)(=O)c1ccc(-c2ccc(NC(=O)c3cc4ccccc4o3)cc2)cc1)C(=O)O | 2.53 | – | – | – |
| CC(C)[C@H](NS(=O)(=O)c1ccc(-c2ccc(NCc3cc4ccccc4o3)cc2)cc1)C(=O)O | 4.9 | – | 23.3 | IC50 [1]: 6600 nM |
| CC(C)[C@H](NS(=O)(=O)c1ccc(-c2ccc(NC(=O)c3cc4c(OCc5ccccc5)cccc4o3)cc2)cc1)C(=O)O | – | 18 | – | – |
| COc1cccc2oc(C(=O)Nc3ccc(-c4ccc(S(=O)(=O)N[C@H](C(=O)O)C(C)C)cc4)cc3)cc12 | 2.33 | 6.9 | – | – |
| CC(C)[C@H](NS(=O)(=O)c1ccc(-c2ccc(NC(=O)c3cc4cc(Cl)ccc4o3)cc2)cc1)C(=O)O | 0.6 | 5.3 | 3.2 | – |
| O=C(O)CNS(=O)(=O)c1ccc(-c2ccc(NC(=O)c3cc4ccccc4o3)cc2)cc1 | 22 | – | – | – |
| CC(C)[C@H](NS(=O)(=O)c1ccc(-c2ccc(NC(=O)c3cc4ccccc4o3)cc2)cc1)C(=O)O | – | – | 5 | half-life [6]: 3 h; bioavailability [7]: 24%; clearance [8]: 2 mL/min/kg; half-life [9]: 3.7 h; IC50 (Interstitial collagenase): > 16000 nM |
| CC(C)[C@H](NS(=O)(=O)c1ccc(-c2ccc(NC(=O)c3cc4cc(NS(=O)(=O)c5ccccc5)ccc4o3)cc2)cc1)C(=O)O | 3.4 | 5.6 | – | – |
| CC(=O)Nc1ccc2oc(C(=O)Nc3ccc(-c4ccc(S(=O)(=O)N[C@H](C(=O)O)C(C)C)cc4)cc3)cc2c1 | 0.98 | 4.1 | 4 | – |
